Measured values published in ChEMBL document CHEMBL4765256, “Structural features and functional activities of benzimidazoles as NOD2 antagonists” (Eur J Med Chem, 2020).
Calls of active or inactive are those of the source.

Assays:
[1] = tested on: THP-1; assay: Cytotoxicity against human THP-1 cells assessed as […] dehydrogenase leakage at 20 uM incubated for 18 hrs; type: cell-based; conditions: thp-1, 18 h
Procedure, shortened: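 THP-1 cells treated 18 h with compound at up to 20 µM. Lactate dehydrogenase released into cell-free supernatant measured with a colorimetric kit, results given as OD.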

[2] = tested on: HEK293; assay: Cytotoxicity against human HEK293 cells expressing human NOD1 assessed as reduction in metabolic activity at 20 uM incubated for 18 hrs by MTS assay; type: ADME, cell-based; conditions: hek293, 18 h
Procedure, shortened: (§1)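 HEK-Blue NOD1 or NOD2 cells seeded at 1 × 10^4 cells/well in triplicate. Treated 18 h with 20 µM compound or 0.1% DMSO vehicle. Metabolic activity read by MTS (CellTiter 96 AQueous One) and expressed relative to vehicle control. Mean ± SD of three biological replicates.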

[3] = tested on: HEK293; assay: Cytotoxicity against human HEK293 cells expressing human NOD2 assessed as reduction in metabolic activity at 20 uM incubated for 18 hrs by MTS assay; type: ADME, cell-based; conditions: hek293, 18 h; procedure, shortened: as §1
[4] = target: T1, Nucleotide-binding oligomerization domain-containing protein 2 (Homo sapiens, UniProt Q9HC29); assay: Antagonist activity at human NOD2 expressed in HEK293 cells assessed as reduction in MDP-induced NF-kappaB activation preincubated for 1 hr followed by MDP stimulation and measured after 18 hrs by SEAP reporter gene based spectrophotometric analysis; type: cell-based; conditions: read-out: IC50
T1 sequence (Q9HC29 whole entry, the tested form may be a part): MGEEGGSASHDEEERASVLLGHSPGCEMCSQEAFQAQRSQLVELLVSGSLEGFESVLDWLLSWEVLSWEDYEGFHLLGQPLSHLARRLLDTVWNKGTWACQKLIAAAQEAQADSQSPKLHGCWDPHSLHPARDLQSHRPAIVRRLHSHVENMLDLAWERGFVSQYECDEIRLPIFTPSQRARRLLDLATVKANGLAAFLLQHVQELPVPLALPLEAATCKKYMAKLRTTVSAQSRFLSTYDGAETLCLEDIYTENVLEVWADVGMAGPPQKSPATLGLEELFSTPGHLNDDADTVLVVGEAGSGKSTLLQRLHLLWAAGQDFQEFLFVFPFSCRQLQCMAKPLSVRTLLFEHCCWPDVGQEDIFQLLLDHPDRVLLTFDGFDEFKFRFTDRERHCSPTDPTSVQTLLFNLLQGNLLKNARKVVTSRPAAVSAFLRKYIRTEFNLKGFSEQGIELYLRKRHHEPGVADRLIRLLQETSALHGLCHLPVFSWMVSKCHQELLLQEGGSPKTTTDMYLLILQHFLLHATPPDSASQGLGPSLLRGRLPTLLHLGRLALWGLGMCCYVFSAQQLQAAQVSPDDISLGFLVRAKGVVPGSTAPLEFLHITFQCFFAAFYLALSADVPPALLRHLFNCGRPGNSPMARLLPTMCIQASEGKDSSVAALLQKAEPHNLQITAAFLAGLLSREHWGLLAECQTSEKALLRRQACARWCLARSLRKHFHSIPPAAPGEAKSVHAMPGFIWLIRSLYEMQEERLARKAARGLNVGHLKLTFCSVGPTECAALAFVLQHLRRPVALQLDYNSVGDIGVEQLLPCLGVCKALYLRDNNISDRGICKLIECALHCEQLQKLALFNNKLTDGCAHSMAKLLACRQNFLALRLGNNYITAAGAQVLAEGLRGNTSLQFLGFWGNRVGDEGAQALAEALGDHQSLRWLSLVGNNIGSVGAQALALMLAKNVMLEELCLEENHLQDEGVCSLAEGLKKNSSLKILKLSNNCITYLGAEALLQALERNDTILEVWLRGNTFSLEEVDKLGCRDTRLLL
Procedure, shortened: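 Dose–response in HEK-Blue NOD2 and NOD1 cells (5 × 10^5 cells/mL): 1 h pre-treatment with 0.3125–20 µM antagonist, then 2 µM MDP or 100 nM C12-iE-DAP respectively, 18 h incubation. SEAP absorbance read at 620 nm. IC50 fitted by non-linear regression. Duplicates, three biological replicates, DMSO ≤0.1%.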

[5] = target: T2, Nucleotide-binding oligomerization domain-containing protein 1 (Homo sapiens) (UniProt Q9Y239); assay: Antagonist activity at human NOD1 expressed in HEK293 cells assessed as reduction in C12-iE-DAP-induced NF-kappaB activation at 10 uM preincubated for 1 hr followed by C12-iE-DAP stimulation and measured after 18 hrs by SEAP reporter gene based spectrophotometric analysis; type: cell-based; conditions: filed as antagonist, time 19.0 hrs
T2 sequence (whole entry): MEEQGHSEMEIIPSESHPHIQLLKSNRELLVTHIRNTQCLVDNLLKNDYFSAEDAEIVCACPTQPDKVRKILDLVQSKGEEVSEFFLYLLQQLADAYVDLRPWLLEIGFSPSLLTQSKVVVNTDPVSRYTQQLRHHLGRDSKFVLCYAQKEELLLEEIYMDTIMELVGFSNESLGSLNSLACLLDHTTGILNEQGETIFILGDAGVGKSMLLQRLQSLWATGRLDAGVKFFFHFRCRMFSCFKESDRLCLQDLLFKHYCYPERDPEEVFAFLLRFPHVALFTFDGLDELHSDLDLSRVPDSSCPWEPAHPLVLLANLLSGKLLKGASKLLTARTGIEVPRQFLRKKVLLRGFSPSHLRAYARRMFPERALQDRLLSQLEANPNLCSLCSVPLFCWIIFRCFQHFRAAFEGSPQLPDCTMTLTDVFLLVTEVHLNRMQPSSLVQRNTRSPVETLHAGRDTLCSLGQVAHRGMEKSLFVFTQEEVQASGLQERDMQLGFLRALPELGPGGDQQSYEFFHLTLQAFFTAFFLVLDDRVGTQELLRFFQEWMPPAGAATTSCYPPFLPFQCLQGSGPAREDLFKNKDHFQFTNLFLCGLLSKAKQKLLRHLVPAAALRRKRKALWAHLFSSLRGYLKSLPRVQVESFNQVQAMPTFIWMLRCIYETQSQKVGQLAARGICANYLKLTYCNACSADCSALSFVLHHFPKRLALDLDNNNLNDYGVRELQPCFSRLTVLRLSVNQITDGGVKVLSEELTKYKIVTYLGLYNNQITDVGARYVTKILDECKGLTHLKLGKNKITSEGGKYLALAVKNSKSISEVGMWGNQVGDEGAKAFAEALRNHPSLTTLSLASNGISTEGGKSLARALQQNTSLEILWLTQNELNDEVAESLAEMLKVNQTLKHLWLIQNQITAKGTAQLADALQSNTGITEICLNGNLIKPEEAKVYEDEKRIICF
Procedure, shortened: (§2)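 HEK-Blue NOD1 or NOD2 reporter cells (5 × 10^5 cells/mL, passages 7–12) pre-treated 1 h with 10 µM compound. Then 100 nM C12-iE-DAP (NOD1) or 2 µM MDP (NOD2) for 18 h at 37 °C, 5% CO2. Secreted SEAP read at 620 nm. DMSO ≤0.1% vehicle control. Duplicates, three biological replicates.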

[6] = target: T1, Nucleotide-binding oligomerization domain-containing protein 2; assay: Antagonist activity at NOD2 in human PBMC assessed as reduction in MDP-induced TNF-alpha secretion at 20 uM preincubated for 1 hr followed by MDP stimulation and measured after 18 hrs by flow cytometric analysis; type: tissue-based; conditions: filed as antagonist, time 19.0 hrs
Procedure, shortened: (§3)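 Human PBMCs from healthy donors, Ficoll density-gradient isolated, 1 × 10^6 cells in RPMI 1640 with 10% heat-inactivated FBS. Pre-treated 1 h with 20 µM compound, then 2 µM MDP. Supernatants taken at 18 h and stored at −80 °C. Cytokines quantified by flow cytometric bead array (Th1/Th2 panel) against recombinant standards, in pg/mL. Mean ± SD from two representative experiments.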

[7] = target: T1, Nucleotide-binding oligomerization domain-containing protein 2; assay: Antagonist activity at NOD2 in human THP-1 cells assessed as reduction in MDP-induced IL-8 secretion at 20 uM preincubated for 1 hr followed by MDP stimulation and measured after 20 hrs by ELISA; type: cell-based; conditions: filed as antagonist, time 21.0 hrs
Procedure, shortened: (§4)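 THP-1 cells at 10^6 cells/mL in 24-well cultures, passages 3–12. Pre-treated 1 h with 20 µM compound, then 10 µM MDP (NOD2) or 10 µM C12-iE-DAP (NOD1) added, 20 h at 37 °C, 5% CO2. Triplicate wells, DMSO ≤0.2% as vehicle control. Supernatant IL-8 by sandwich ELISA, detection limit 15.6 pg/mL. Mean ± SD of duplicates from three independent experiments, Dunnett test.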

[8] = target: T3, Nucleotide-binding oligomerization domain-containing protein 1 (Homo sapiens, UniProt Q9Y239); assay: Antagonist activity at human NOD1 expressed in HEK293 cells assessed as reduction in C12-iE-DAP-induced NF-kappaB activation preincubated for 1 hr followed by C12-iE-DAP stimulation and measured after 18 hrs by SEAP reporter gene based spectrophotometric analysis; type: cell-based
T3 sequence (Q9Y239 whole entry): T2 sequence (whole entry)

[9] = tested on: THP-1; assay: Antagonist activity at NOD2/TLR4 in human THP-1 cells assessed as reduction in MDP/LPS-induced TNF-alpha secretion at 20 uM preincubated for 1 hr followed by MDP/LPS stimulation and measured after 20 hrs by ELISA; type: cell-based; conditions: filed as antagonist, time 21.0 hrs
Procedure, shortened: (§5)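 Synergy setting in THP-1 cells: 1 h pre-treatment with 20 µM compound, then 10 µM MDP or C12-iE-DAP plus 1 ng/mL E. coli O127:B8 LPS for 20 h. Supernatant TNF-α by sandwich ELISA, detection limit 4 pg/mL. DMSO vehicle ≤0.2%. Duplicates from three independent experiments, mean ± SD, Dunnett test against agonist+LPS-treated cells.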

[10] = target: T2, Nucleotide-binding oligomerization domain-containing protein 1 (Homo sapiens); assay: Antagonist activity at NOD1 in human THP-1 cells assessed as reduction in C12-iE-DAP-induced IL-8 secretion at 20 uM preincubated for 1 hr followed by C12-iE-DAP stimulation and measured after 20 hrs by ELISA; type: cell-based; conditions: filed as antagonist, time 21.0 hrs; procedure, shortened: as §4
[11] = tested on: THP-1; assay: Antagonist activity at NOD1/TLR4 in human THP-1 cells assessed as reduction in C12-iE-DAP/LPS-induced TNF-alpha secretion at 20 uM preincubated for 1 hr followed by C12-iE-DAP/LPS stimulation and measured after 20 hrs by ELISA; type: cell-based; conditions: time 21.0 hrs; procedure, shortened: as §5
[12] = tested on: THP-1; assay: Antagonist activity at NOD in human THP-1 cells assessed as increase in TNF-alpha secretion at 20 uM; type: cell-based
Procedure, shortened: (§6)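 THP-1 cells at 10^6 cells/mL in RPMI 1640 with 10% heat-inactivated FCS, passages 3–12, exposed to 20 µM compound alone (no NOD agonist). IL-8 and TNF-α in cell-free supernatants measured by sandwich ELISA, reported in pg/mL. Detection limits were 15.6 pg/mL for IL-8 and 4 pg/mL for TNF-α. DMSO vehicle control, not above 0.2% final.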

[13] = target: T1, Nucleotide-binding oligomerization domain-containing protein 2; assay: Antagonist activity at NOD2 in human PBMC assessed as reduction in MDP-induced IL-10 secretion at 20 uM preincubated for 1 hr followed by MDP stimulation and measured after 18 hrs by flow cytometric analysis; type: tissue-based; conditions: filed as antagonist, time 19.0 hrs; procedure, shortened: as §3
[14] = tested on: THP-1; assay: Antagonist activity at NOD in human THP-1 cells assessed as increase in IL-8 secretion at 20 uM; type: cell-based; procedure, shortened: as §6
[15] = target: T1, Nucleotide-binding oligomerization domain-containing protein 2; assay: Antagonist activity at human NOD2 expressed in HEK293 cells assessed as reduction in MDP-induced NF-kappaB activation at 10 uM preincubated for 1 hr followed by MDP stimulation and measured after 18 hrs by SEAP reporter gene based spectrophotometric analysis; type: cell-based; conditions: filed as antagonist, time 19.0 hrs; procedure, shortened: as §2
[16] = target: T1, Nucleotide-binding oligomerization domain-containing protein 2; assay: Antagonist activity at NOD2 in human PBMC assessed as reduction in MDP-induced IL-6 secretion at 20 uM preincubated for 1 hr followed by MDP stimulation and measured after 18 hrs by flow cytometric analysis; type: tissue-based; conditions: filed as antagonist, time 19.0 hrs; procedure, shortened: as §3

O=C(Cn1c(CCNS(=O)(=O)c2ccccc2)nc2ccccc21)Nc1ccc2c(c1)CCC2
active: Activity [5] | Activity [6] | Activity [7] | Activity [9] | Activity [10] | Activity [13] | Activity [15] | Activity [16]
Non-Toxic: Activity [1] | Activity [2] | Activity [3]
inactive: Activity [11] | Activity [12] | Activity [14]
28.2 µM: IC50 [8]
5.23 µM: IC50 [4]
